Myeloid diff 2 – induction of myeloid progenitor differentiation, primary screen, cell-based, flow cytometry, MLPCN library; ER-HoxA9 myeloid progenitors, lysozyme-GFP differentiation; calls only at 10 µM; 360,000 tested, 1% active;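 active = normalized GFP-positive differentiation at or above the plate's own cutoff, the solvent-only control mean plus 3 SD; inconclusive = no clear call, values can overlap the other calls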;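 note: cells exposed to compound for four days before flow analysis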
Vif inh – HIV Vif self-association inhibitors, primary screen, imaging, HEK293T, single point | inhibition, % at 7.49 µM | HEK293T cells, Vif self-association by quenched fluorescence, 24 h | AID 602346, 2012 | 340,000 tested, 0.35% active; in the data active = inhibition above about 50%, passing the limit was not always enough; inconclusive = no clear call, values can overlap the other calls; inactive = below about 31%
T cell modulator – modulators of CD8 T cell-vesicle binding, primary screen, mouse 2C CD8+ T cells, flow cytometry; 2C CD8+ T cell-vesicle binding; stronger effect = lower value; response (vesicle binding), % at 7 µM; 330,000 tested, 0.068% active;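 active = response, share of CD8 T cells binding vesicles, and their 90th percentile fluorescence all below set limits, cut at about 80% in these data, passing the limit was not always enough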;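 note: values below 100% mean blocked vesicle binding to the CD8+ T cells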
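Incubation: binding step 1.5 h, 37 °C, antibody labelling 20 min, ice; system: murine 2C transgenic CD8+ T lymphocytes; technique: cytometric PE anti-B7-1 and Alexa647 anti-CD8 signals after 1% paraformaldehyde fixation; also added: QL9-charged Drosophila Ld/ICAM-1/B7-1 vesicles; control set: naked versus QL9-loaded vesicles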
Casp6 inh – human caspase-6 inhibitors, primary screen, biochemical, VEID-R110 fluorescence, single point, set 2. AID 686996, 2013. purified caspase-6, Z-VEID-R110 cleavage fluorescence. 350,000 tested, 0.53% active. inhibition, % at 12.5 µM;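 active = mean inhibition across replicates at least about 35%, with every replicate also reaching that limit, limit read from the data; inconclusive = only one of the two criteria met; inactive = neither criterion met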
Target sequence (P55212 24-179 limits assumed): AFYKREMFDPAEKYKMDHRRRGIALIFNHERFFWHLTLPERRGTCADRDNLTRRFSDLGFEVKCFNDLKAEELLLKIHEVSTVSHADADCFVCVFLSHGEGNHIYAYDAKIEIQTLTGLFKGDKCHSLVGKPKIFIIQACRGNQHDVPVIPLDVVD
Target sequence (P55212 194-293 limits assumed): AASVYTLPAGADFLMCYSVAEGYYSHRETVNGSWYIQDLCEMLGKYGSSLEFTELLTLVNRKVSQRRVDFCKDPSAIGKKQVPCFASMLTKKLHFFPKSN
Each line names hits and unclear results; the compound was inactive in the other large screens; ! = a repeat was not active. The list is not random: actives were taken first. Their share in the collection is about 1.4%.

Cc1ccsc1CN(C)CC(=O)NCC(=O)Nc1ccc(F)cc1	none
O=C1c2cccnc2-c2ncccc21	none (no result: Casp6 inh)
Oc1ccc(-c2csc(Nc3cccc4ccccc34)n2)cc1O	Casp6 inh 43.1
COc1ccc2c3c(n(C)c2c1)[C@H](CO)N(C(=O)CN(C)C)CC31CCN(C(=O)NC(C)C)CC1	none (no result: Myeloid diff 2, Vif inh, T cell modulator)
COc1ccc(CC(=O)OCC(=O)Nc2cccc(Br)c2)cc1	Vif inh 74
O=C(Nc1ccc(N2CCCC2)cc1)c1cc(Cl)ccc1Cl	Myeloid diff 2 active
CC(=O)NN1C(=O)/C(=C\c2ccc(Br)o2)SC1=S	Casp6 inh 50.5
O=C1NC(=S)S/C1=C1\Sc2ccccc2N1CCCS(=O)(=O)O	none (no result: Casp6 inh)
Cc1ccc(C)c(S(=O)(=O)N2CCCCC2CCNC(=O)C(=O)NCc2cccnc2)c1 (configuration not stated)	none
CC1(C)CC(=O)C(/C=N/n2c(C(F)(F)F)nc3ccccc3c2=O)=C(O)C1	Vif inh 85.5
O=C(CCN1C(=O)/C(=C/C=C/c2ccccc2)SC1=S)Nc1cccnc1	Vif inh 57
O=C(Cc1ccc([N+](=O)[O-])cc1)c1c(O)cc(O)cc1O	Casp6 inh 41.2
N#C/C(=C/C1=C(N2CCOCC2)C(=C/c2ccc(Cl)cc2)/CC1)C(=O)Nc1ccccc1F	Myeloid diff 2 active (no result: T cell modulator)
O=C(C[C@H]1C=C[C@@H](NS(=O)(=O)c2ccc(F)cc2)[C@@H](CO)O1)NCc1ccc(Cl)c(Cl)c1	none (no result: Myeloid diff 2, Vif inh, T cell modulator)
O=C(c1ccccc1Cl)N1CCC(N2CCC(C(=O)N3CCCC3)CC2)CC1	none
Nc1cnc(Nc2ccc(Br)cc2)nc1N	Myeloid diff 2 active
C[C@@H]1CN([C@@H](C)CO)C(=O)c2cc(C#CC3CCCC3)cnc2O[C@H]1CN(C)C(=O)Cc1ccccn1	none (no result: Myeloid diff 2, Vif inh, T cell modulator)
CCOC(CCn1c(SCc2cccc([N+](=O)[O-])c2)nc2ccccc2c1=O)OCC	Myeloid diff 2 active
CCCc1[nH]n(-c2ccc(F)cc2)c(=O)c1C=NCC1CCCO1 (configuration not stated)	none
COc1cccc(-c2c(-c3cc(OC)cc(OC)c3)n(C)c3ccc(-c4cnc(N5CCOCC5)nc4)cc23)c1	Myeloid diff 2 active
Cc1ccc(Cl)cc1N1CCN(C(=O)c2cc3c(=O)n(C)c4ccccc4c3n2C)CC1	Myeloid diff 2 active
CCOc1ccc(CNC(=O)CCn2c(=O)oc3ccccc32)cc1OC	none (no result: Casp6 inh)
O=C(Nc1cccc(Cl)c1)c1cccc(N2C(=O)C3CC=CCC3C2=O)c1 (configuration not stated)	Casp6 inh 35.5
O=C(C[C@@H]1CC[C@H]2[C@@H](COC[C@@H](O)CN2S(=O)(=O)c2ccc(Cl)cc2)O1)NCCN1CCCC1	none (no result: Myeloid diff 2, Vif inh, T cell modulator)
O=C(O)c1c2c(nc3ccc(S(=O)(=O)N4CCC(C(=O)NCc5ccccc5Cl)CC4)cc13)CCCC2	Casp6 inh 44
O=Cc1s/c(=N\S(=O)(=O)c2ccccc2)n(CCCCl)c1Cl	Myeloid diff 2 inconclusive, Vif inh 57 (no result: T cell modulator)
O=C(O)Cc1ccc(C(=O)c2ccc(Cl)cc2Cl)s1	none
CC(C)NC(=O)NCC[C@@H]1CC[C@H](NS(=O)(=O)c2ccc(-c3ccccc3)cc2)[C@@H](CO)O1	none (no result: Myeloid diff 2, Vif inh, T cell modulator)
COc1ccccc1N1CCN(c2ccc3c(c2)S(=O)(=O)c2cccc(C(=O)NCc4ccc(F)cc4)c2C3=O)CC1	none (no result: T cell modulator)
Cn1c(C(=O)NN)cc2cc(OCc3ccccc3)ccc21	Myeloid diff 2 active
O=C(O)CCCCCNC(=O)/C=C/c1ccco1	none
CN(C)c1ccc(/C=C2/NC(=O)NC2=O)cc1	none (no result: Vif inh)
Cn1c(C(=O)N2CCN(c3ncccn3)CC2)cc2c(=O)n(C)c3ccccc3c21	none (no result: T cell modulator)
Cn1c(=O)c2cc(NC(=S)NC3CC3)ccc2n1Cc1ccccc1	Casp6 inh 58 (no result: T cell modulator)
O=C(COC(=O)c1c2c(nc3ccccc13)/C(=C\c1ccco1)CC2)NC1CCCC1	Casp6 inh 43 (no result: T cell modulator)
CC(NC(=O)C1CCN(CCOc2ccc(Cl)cc2)CC1)c1cccc2ccccc12 (configuration not stated)	Vif inh 66 (no result: T cell modulator)
Cc1ccc(NC(=S)NC(=O)/C=C/c2ccco2)c(O)c1	Casp6 inh 42.8 (no result: Vif inh)
C[C@@H]1CN([C@@H](C)CO)C(=O)c2cc(-c3cccc(F)c3)cnc2O[C@H]1CN(C)Cc1cccnc1	none (no result: Myeloid diff 2, Vif inh, T cell modulator)
NN1C(=O)/C(=C2/Sc3ccccc3N2CCCS(=O)(=O)O)SC1=S	Casp6 inh 55.4
N/C(=N\c1nc2c(c(=O)[nH]1)CCCC2)Nc1ccccc1	none (no result: Vif inh, Casp6 inh)
CCCCn1c(SCC(=O)c2ccc(O)cc2O)nc2cc(S(N)(=O)=O)ccc21	none
CC(=O)N(Cc1ccc(F)cc1)C1=C(NCc2ccccc2)C(=O)c2ccccc2C1=O	Myeloid diff 2 active (no result: T cell modulator, Casp6 inh)
COC(=O)c1ccc(NC(=S)NC2CCCCC2)cc1	none (no result: Myeloid diff 2, Casp6 inh)

Assay outcomes deposited in PubChem BioAssay by several laboratories.
